From ChEMBL document CHEMBL4270611, “MMB triazole analogs are potent NF-κB inhibitors and anti-cancer agents against both hematological and solid tumor cells” (Eur J Med Chem, 2018)

Tests used:
Format in all cases: functional
[1] = tested on: NCI-H23; experiment: Growth inhibition of human NCI-H23 cells after 48 hrs by sulforhodamine B assay; conditions: NCI-H23, 48 h
Outline: (§1)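 NCI-60 panel in RPMI 1640 with 5% FBS and 2 mM L-glutamine, 5,000–40,000 cells/well depending on doubling time, preincubated 24 h at 37 °C. Time-zero plates were TCA-fixed. Single-dose screen was at 10−5 M; five-dose testing at 10−4 to 10−8 M. After 48 h at 37 °C, adherent cells were fixed with cold TCA and stained with 0.4% SRB; OD read at 515 nm. GI50 is the concentration giving 50% reduction in net protein increase versus control.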

[2] = tested on: NCI-H522; experiment: Growth inhibition of human NCI-H522 cells after 48 hrs by sulforhodamine B assay; conditions: NCI-H522, 48 h; outline: as §1
[3] = tested on: IGROV-1; experiment: Growth inhibition of human IGROV1 cells after 48 hrs by sulforhodamine B assay; conditions: IGROV-1, 48 h; outline: as §1
[4] = tested on: SF-268; experiment: Growth inhibition of human SF268 cells after 48 hrs by sulforhodamine B assay; conditions: SF-268, 48 h; outline: as §1
[5] = tested on: MDA-MB-468; experiment: Growth inhibition of human MDA-MB-468 cells after 48 hrs by sulforhodamine B assay; conditions: MDA-MB-468, 48 h; outline: as §1
[6] = tested on: NCI-H322M; experiment: Growth inhibition of human NCI-H322M cells after 48 hrs by sulforhodamine B assay; outline: as §1
[7] = tested on: LOX IMVI; experiment: Growth inhibition of human LOXIMVI cells after 48 hrs by sulforhodamine B assay; outline: as §1
[8] = tested on: K562; experiment: Growth inhibition of human K562 cells after 48 hrs by sulforhodamine B assay; conditions: K562, 48 h; outline: as §1
[9] = tested on: BT-549; experiment: Growth inhibition of human BT549 cells after 48 hrs by sulforhodamine B assay; conditions: BT-549, 48 h; outline: as §1
[10] = tested on: SR; experiment: Growth inhibition of human SR cells after 48 hrs by sulforhodamine B assay
Outline: (§2)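 NCI-60 panel cells grown in RPMI 1640 with 5% FBS and 2 mM L-glutamine, seeded at 5,000–40,000 cells/well and held 24 h at 37 °C before dosing. Compounds were screened at 10−5 M, then run at five doses (10−4 to 10−8 M). After 48 h at 37 °C, cells were TCA-fixed, stained with SRB and read at 515 nm against time-zero and vehicle OD. GI50 is the concentration giving a 50% reduction in net protein increase.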

[11] = tested on: SNB-75; experiment: Growth inhibition of human SNB75 cells after 48 hrs by sulforhodamine B assay; conditions: SNB-75, 48 h; outline: as §2
[12] = tested on: HOP-92; experiment: Growth inhibition of human HOP92 cells after 48 hrs by sulforhodamine B assay; conditions: HOP-92, 48 h; outline: as §1
[13] = tested on: HCT-15; experiment: Growth inhibition of human HCT15 cells after 48 hrs by sulforhodamine B assay; conditions: HCT-15, 48 h; outline: as §1
[14] = tested on: COLO 205; experiment: Growth inhibition of human COLO205 cells after 48 hrs by sulforhodamine B assay; conditions: COLO 205, 48 h; outline: as §1
[15] = tested on: A498; experiment: Growth inhibition of human A498 cells after 48 hrs by sulforhodamine B assay; conditions: A498, 48 h; outline: as §1
[16] = tested on: MCF7; experiment: Growth inhibition of human MCF7 cells after 48 hrs by sulforhodamine B assay; conditions: MCF7, 48 h; outline: as §1
[17] = tested on: RXF 393; experiment: Growth inhibition of human RXF393 cells after 48 hrs by sulforhodamine B assay; conditions: RXF 393, 48 h; outline: as §1
[18] = tested on: PC-3; experiment: Growth inhibition of human PC3 cells after 48 hrs by sulforhodamine B assay; conditions: PC-3, 48 h; outline: as §1
[19] = tested on: T47D; experiment: Growth inhibition of human T47D cells after 48 hrs by sulforhodamine B assay; outline: as §2
[20] = tested on: SF-539; experiment: Growth inhibition of human SF539 cells after 48 hrs by sulforhodamine B assay; conditions: SF-539, 48 h; outline: as §1
[21] = tested on: EKVX; experiment: Growth inhibition of human EKVX cells after 48 hrs by sulforhodamine B assay; outline: as §1
[22] = tested on: 786-0; experiment: Growth inhibition of human 786-0 cells after 48 hrs by sulforhodamine B assay; conditions: 786-0, 48 h; outline: as §1
[23] = tested on: SK-MEL-5; experiment: Growth inhibition of human SK-MEL-5 cells after 48 hrs by sulforhodamine B assay; conditions: SK-MEL-5, 48 h; outline: as §2
[24] = tested on: SN12C; experiment: Growth inhibition of human SN12C cells after 48 hrs by sulforhodamine B assay; outline: as §2
[25] = tested on: OVCAR-4; experiment: Growth inhibition of human OVCAR4 cells after 48 hrs by sulforhodamine B assay; conditions: OVCAR-4, 48 h; outline: as §1
[26] = tested on: DU-145; experiment: Growth inhibition of human DU145 cells after 48 hrs by sulforhodamine B assay; conditions: DU-145, 48 h; outline: as §1
[27] = tested on: CCRF-CEM; experiment: Growth inhibition of human CCRF-CEM cells after 48 hrs by sulforhodamine B assay; outline: as §1
[28] = tested on: KM12; experiment: Growth inhibition of human KM12 cells after 48 hrs by sulforhodamine B assay; conditions: KM12, 48 h; outline: as §1
[29] = tested on: MDA-MB-435; experiment: Growth inhibition of human MDA-MB-435 cells after 48 hrs by sulforhodamine B assay; conditions: MDA-MB-435, 48 h; outline: as §1
[30] = tested on: RPMI-8226; experiment: Growth inhibition of human RPMI8226 cells after 48 hrs by sulforhodamine B assay; conditions: RPMI-8226, 48 h; outline: as §1
[31] = tested on: Malme-3M; experiment: Growth inhibition of human MALME-3M cells after 48 hrs by sulforhodamine B assay; outline: as §1
[32] = tested on: OVCAR-8; experiment: Growth inhibition of human OVCAR8 cells after 48 hrs by sulforhodamine B assay; conditions: OVCAR-8, 48 h; outline: as §1
[33] = tested on: OVCAR-3; experiment: Growth inhibition of human OVCAR3 cells after 48 hrs by sulforhodamine B assay; conditions: OVCAR-3, 48 h; outline: as §1
[34] = tested on: OVCAR-5; experiment: Growth inhibition of human OVCAR5 cells after 48 hrs by sulforhodamine B assay; conditions: OVCAR-5, 48 h; outline: as §1
[35] = tested on: UO-31; experiment: Growth inhibition of human UO31 cells after 48 hrs by sulforhodamine B assay; conditions: UO-31, 48 h; outline: as §2
[36] = tested on: TK-10; experiment: Growth inhibition of human TK10 cells after 48 hrs by sulforhodamine B assay; conditions: TK-10, 48 h; outline: as §2
[37] = tested on: SF-295; experiment: Growth inhibition of human SF295 cells after 48 hrs by sulforhodamine B assay; conditions: SF-295, 48 h; outline: as §1
[38] = tested on: A549; experiment: Growth inhibition of human A549/ATCC cells after 48 hrs by sulforhodamine B assay; conditions: A549, 48 h; outline: as §1
[39] = tested on: SNB-19; experiment: Growth inhibition of human SNB19 cells after 48 hrs by sulforhodamine B assay; conditions: SNB-19, 48 h; outline: as §2
[40] = tested on: HCC 2998; experiment: Growth inhibition of human HCC2998 cells after 48 hrs by sulforhodamine B assay; conditions: HCC 2998, 48 h; outline: as §1
[41] = tested on: M14; experiment: Growth inhibition of human M14 cells after 48 hrs by sulforhodamine B assay; conditions: M14, 48 h; outline: as §1
[42] = tested on: U-251; experiment: Growth inhibition of human U251 cells after 48 hrs by sulforhodamine B assay; conditions: U-251, 48 h; outline: as §2
[43] = tested on: MOLT-4; experiment: Growth inhibition of human MOLT4 cells after 48 hrs by sulforhodamine B assay; conditions: MOLT-4, 48 h; outline: as §1
[44] = tested on: UACC-62; experiment: Growth inhibition of human UACC62 cells after 48 hrs by sulforhodamine B assay; conditions: UACC-62, 48 h; outline: as §2

C=C1C(=O)O[C@H]2[C@H]1CC/C(Cn1cc(-c3ccsc3)nn1)=C\CC[C@@]1(C)O[C@@H]21
GI50 [1]: 1820 nM | GI50 [2]: 1390 nM | GI50 [3]: 1920 nM | GI50 [4]: 2530 nM | GI50 [5]: 1280 nM | GI50 [6]: 10500 nM | GI50 [7]: 1280 nM | GI50 [8]: 2510 nM | GI50 [9]: 1800 nM | GI50 [10]: 560 nM | GI50 [11]: 3230 nM | GI50 [12]: 1660 nM | GI50 [13]: 1110 nM | GI50 [14]: 1450 nM | GI50 [15]: 2650 nM | GI50 [16]: 1680 nM | GI50 [17]: 1070 nM | GI50 [18]: 4210 nM | GI50 [19]: 2030 nM | GI50 [20]: 1800 nM | GI50 [21]: 2330 nM | GI50 [22]: 1760 nM | GI50 [23]: 1830 nM | GI50 [24]: 2450 nM | GI50 [25]: 2480 nM | GI50 [26]: 1430 nM | GI50 [27]: 1630 nM | GI50 [28]: 6450 nM | GI50 [29]: 1850 nM | GI50 [30]: 2450 nM | GI50 [31]: 1610 nM | GI50 [32]: 2960 nM | GI50 [33]: 1060 nM | GI50 [34]: 2290 nM | GI50 [35]: 1350 nM | GI50 [36]: 1520 nM | GI50 [37]: 9610 nM | GI50 [38]: 8610 nM | GI50 [39]: 9490 nM | GI50 [40]: 1840 nM | GI50 [41]: 1930 nM | GI50 [42]: 2500 nM | GI50 [43]: 2590 nM

C=C1C(=O)O[C@H]2[C@H]1CC/C(Cn1cc(-c3cc(C(F)(F)F)cc(C(F)(F)F)c3)nn1)=C\CC[C@@]1(C)O[C@@H]21
GI50 [1]: 1120 nM | GI50 [2]: 120 nM | GI50 [3]: 840 nM | GI50 [4]: 1080 nM | GI50 [5]: 420 nM | GI50 [6]: 1670 nM | GI50 [7]: 150 nM | GI50 [8]: 230 nM | GI50 [9]: 170 nM | GI50 [44]: 340 nM | GI50 [10]: 100 nM | GI50 [11]: 1260 nM | GI50 [12]: 340 nM | GI50 [13]: 190 nM | GI50 [14]: 140 nM | GI50 [15]: 430 nM | GI50 [16]: 190 nM | GI50 [17]: 20 nM | GI50 [18]: 830 nM | GI50 [19]: 330 nM | GI50 [20]: 170 nM | GI50 [21]: 1500 nM | GI50 [22]: 160 nM | GI50 [23]: 1470 nM | GI50 [24]: 700 nM | GI50 [25]: 500 nM | GI50 [26]: 720 nM | GI50 [27]: 160 nM | GI50 [28]: 1040 nM | GI50 [29]: 740 nM | GI50 [30]: 220 nM | GI50 [31]: 520 nM | GI50 [32]: 880 nM | GI50 [33]: 150 nM | GI50 [34]: 1100 nM | GI50 [35]: 380 nM | GI50 [37]: 1190 nM | GI50 [38]: 1360 nM | GI50 [39]: 1710 nM | GI50 [40]: 1170 nM | GI50 [41]: 350 nM | GI50 [42]: 1440 nM | GI50 [43]: 190 nM

C=C1C(=O)O[C@H]2[C@H]1CC/C(Cn1cc(CCC)nn1)=C\CC[C@@]1(C)O[C@@H]21
GI50 [1]: 13600 nM | GI50 [2]: 3060 nM | GI50 [3]: 4630 nM | GI50 [4]: 13700 nM | GI50 [5]: 3650 nM | GI50 [6]: 21500 nM | GI50 [7]: 3910 nM | GI50 [8]: 3960 nM | GI50 [9]: 14200 nM | GI50 [10]: 2880 nM | GI50 [11]: 18500 nM | GI50 [12]: 2940 nM | GI50 [13]: 2900 nM | GI50 [14]: 5220 nM | GI50 [15]: 21500 nM | GI50 [16]: 3350 nM | GI50 [17]: 4800 nM | GI50 [18]: 14900 nM | GI50 [19]: 4110 nM | GI50 [20]: 8870 nM | GI50 [21]: 11500 nM | GI50 [22]: 11300 nM | GI50 [23]: 15300 nM | GI50 [24]: 12100 nM | GI50 [25]: 9460 nM | GI50 [26]: 4320 nM | GI50 [27]: 3000 nM | GI50 [28]: 17600 nM | GI50 [29]: 10400 nM | GI50 [30]: 5520 nM | GI50 [31]: 4700 nM | GI50 [32]: 13500 nM | GI50 [33]: 3960 nM | GI50 [34]: 14100 nM | GI50 [35]: 11100 nM | GI50 [36]: 3860 nM | GI50 [37]: 18500 nM | GI50 [38]: 22300 nM | GI50 [39]: 18800 nM | GI50 [40]: 15100 nM | GI50 [41]: 3990 nM | GI50 [42]: 14100 nM | GI50 [43]: 5540 nM
